Measured values: ChEMBL document CHEMBL2417419, “Synthesis and quantitative structure-activity relationship of imidazotetrazine prodrugs with activity independent of O6-methylguanine-DNA-methyltransferase, DNA mismatch repair, and p53” (J Med Chem, 2013)
Active and inactive are the calls of the source. The rule behind the calls is not given here.

Assays:
[1] = system: A2780; experiment: Chemosensitization of human A2780 cells after 5 days by MTT assay; type: functional, cell-based; details: A2780, 120 h
[2] = system: SNB-19; experiment: Chemosensitization of human SNB19 cells expressing MGMT after 5 days by MTT assay; type: functional, cell-based; details: SNB-19, 120 h, in the assay text read “Cyquant assay” for “MTT assay”
[3] = system: A2780; experiment: Ratio of IC50 for human A2780 cells to IC50 for human A2780 cells in presence of MGMT inactivator PaTrin2; type: functional
[4] = system: A2780; experiment: Chemosensitization of human A2780 cells after 5 days by MTT assay in presence of MGMT inactivator PaTrin2; type: functional, cell-based; details: A2780, 120 h
Summary of the method: (§1)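 Cells plated at 1×10^3 per well and left overnight at 37 °C in 5% CO2 to adhere. Medium was then replaced with fresh medium holding compound (0 controls to 250 µM; DMSO stock, final DMSO <0.1% v/v) plus 10 µM PaTrin2 to inactivate MGMT. Survival was read by MTT after 5 days at 37 °C.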

[5] = system: A2780; experiment: Ratio of IC50 for MMR-deficient human A2780/CP70 cells to IC50 for human A2780 cells in presence of MGMT inactivator PaTrin2; type: functional
[6] = (§2) Chemoseinsitizatioin of MMR-deficieint humain A2780/CP70 cells after 5 days by MTT assay in preseince of MGMT iinactivator PaTriin2; type: functional, cell-based; details: Homo sapiens, A2780/CP70, 120 h; summary of the method: as §1
[7] = Half life of the compound at pH 7.4; type: physicochemical
[8] = (§3) Chemosensitization of MMR-deficient human A2780/CP70 cells after 5 days by MTT assay; type: functional, cell-based; details: A2780/CP70, 120 h
[9] = system: SNB-19; experiment: Chemosensitization of MGMT-deficient human SNB19 cells after 5 days by MTT assay; type: functional, cell-based; details: SNB-19, 120 h, in the assay text read “Cyquant assay” for “MTT assay”
[10] = system: A2058; experiment: Chemosensitization of human A2058 cells after 5 days by MTT assay; type: functional, cell-based; details: A2058, 120 h, in the assay text read “Cyquant assay” for “MTT assay”
[11] = system: A2780/CP70; experiment: as §2; type: functional, cell-based; details: Homo sapiens; summary of the method: as §1
[12] = system: A2780/CP70; experiment: as §3; type: functional, cell-based
[13] = system: HCT-116; experiment: Chemosensitization of p53-deficient human HCT116 cells after 5 days by MTT assay; type: functional, cell-based; details: HCT-116, 120 h
Summary of the method: (§4)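 Cells were seeded at 1×10^3 per well and incubated overnight (37 °C, 5% CO2) to attach, then given fresh medium with compound at 0 (control) to 250 µM. Compounds were dissolved in DMSO, final DMSO <0.1% v/v, with no PaTrin2. MTT survival was measured after 5 days at 37 °C. Isogenic HCT116 p53+/+ and p53−/− pair used.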

[14] = system: HCT-116; experiment: Chemosensitization of human HCT116 cells expressing p53 after 5 days by MTT assay; type: functional, cell-based; details: HCT-116, 120 h; summary of the method: as §4
[15] = system: A2058; experiment: Ratio of temozolomide IC50 to compound IC50 for human A2058 cells; type: functional
[16] = system: HCT-116; experiment: Ratio of IC50 for human HCT116 cells expressing p53 to IC50 for p53-deficient human HCT116 cells; type: functional

half-life [7] | Compound | IC50 [1] | IC50 [2] | Ratio IC50 [3] | IC50 [4] | Ratio IC50 [5] | IC50 [6] | IC50 [8] | IC50 [9] | IC50 [10] | Activity [11] | Activity [12] | IC50 [13] | IC50 [14] | Ratio IC50 [15] | Ratio IC50 [16]
1.24 h | Cn1nnc2c(C(N)=O)ncn2c1=O [TEMOZOLOMIDE] | > 250 µM | > 250 µM | >30 | 8.5 µM | >27 | 231 µM | > 250 µM | 37 µM | 35.5 µM | – | – | – | – | – | –
– | COc1ccc(N(CCn2nnc3c(C(N)=O)ncn3c2=O)CCn2nnc3c(C(N)=O)ncn3c2=O)c([N+](=O)[O-])c1 | 1 µM | – | 0.5 | – | 5 | – | – | – | – | Active | Active | – | – | – | –
– | NC(=O)c1ncn2c(=O)n(CCN(CCn3nnc4c(C(N)=O)ncn4c3=O)c3ccc(F)cc3)nnc12 | 1 µM | 12 µM | 0.5 | – | 5 | – | – | 11 µM | 5.5 µM | Active | Active | 17 µM | 28 µM | 10 | 1.6
– | COc1ccc(N(C)CCn2nnc3c(C(N)=O)ncn3c2=O)c([N+](=O)[O-])c1 | 22 µM | – | 1.1 | – | 2.8 | – | – | – | – | Active | Active | – | – | – | –
– | CN(CCn1nnc2c(C(N)=O)ncn2c1=O)c1ccc([N+](=O)[O-])cc1 | 22 µM | – | 1.1 | – | 2.8 | – | – | – | – | Active | Active | – | – | – | –
– | NC(=O)c1ncn2c(=O)n(CCN(CCn3nnc4c(C(N)=O)ncn4c3=O)c3ccccc3)nnc12 | 1 µM | – | 0.5 | – | 5 | – | – | – | – | Active | Active | 4.8 µM | 5.5 µM | – | 1.1
– | CC(C)(C)OC(=O)N(CCn1nnc2c(C(N)=O)ncn2c1=O)c1ccc(Cl)cc1 | 22 µM | – | 1.1 | – | 2.8 | – | – | – | – | Active | Active | – | – | – | –
– | COc1ccc(N(CCn2nnc3c(C(N)=O)ncn3c2=O)CCn2nnc3c(C(N)=O)ncn3c2=O)cc1 | 1 µM | 7 µM | 0.5 | – | 5 | – | – | 6.6 µM | 2.5 µM | Active | Active | 9.9 µM | 7.6 µM | 10 | 0.8
– | NC(=O)c1ncn2c(=O)n(CCN(CCn3nnc4c(C(N)=O)ncn4c3=O)c3ccc(Cl)cc3)nnc12 | 1 µM | – | 0.5 | – | 5 | – | – | – | – | Active | Active | – | – | – | –
– | NC(=O)c1ncn2c(=O)n(CCNc3ccc(Cl)cc3)nnc12 | 22 µM | > 100 µM | 1.1 | – | 2.8 | – | – | 77 µM | > 100 µM | Active | Active | 9.5 µM | 13.2 µM | – | 1.4
– | CN(CCn1nnc2c(C(N)=O)ncn2c1=O)c1ccc(F)cc1 | 22 µM | – | 1.1 | – | 2.8 | – | – | – | – | Active | Active | – | – | – | –
– | Cc1ccc(N(C)CCn2nnc3c(C(N)=O)ncn3c2=O)cc1 | 22 µM | – | 1.1 | – | 2.8 | – | – | – | – | Active | Active | – | – | – | –
– | NC(=O)c1ncn2c(=O)n(CCCl)nnc12 [MITOZOLOMIDE] | – | – | – | – | – | – | – | – | – | – | – | 17.9 µM | 60 µM | – | 3.4
– | Cc1ccc(N(CCn2nnc3c(C(N)=O)ncn3c2=O)CCn2nnc3c(C(N)=O)ncn3c2=O)cc1 | 1 µM | – | 0.5 | – | 5 | – | – | – | – | Active | Active | 4.4 µM | 6.2 µM | – | 1.4
– | CN(CCn1nnc2c(C(N)=O)ncn2c1=O)c1ccc(Cl)cc1 | 22 µM | – | 1.1 | – | 2.8 | – | – | – | – | Active | Active | 35.8 µM | 55 µM | – | 1.5
– | Cc1ccc(N(C)CCn2nnc3c(C(N)=O)ncn3c2=O)cc1[N+](=O)[O-] | 22 µM | – | 1.1 | – | 2.8 | – | – | – | – | Active | Active | – | – | – | –
– | CN(CCn1nnc2c(C(N)=O)ncn2c1=O)c1ccccc1 | 22 µM | – | 1.1 | – | 2.8 | – | – | – | – | Active | Active | – | – | – | –
